pEC50, pIC50: −log10 of the molar value.
What was measured:
[1] = Metabolic stability in human liver microsomes assessed as parent compound remaining; assay type: ADME, Microsome
Summary of the method: (§1)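 Test compound at 0.5 μM initial concentration incubated with human, mouse or rat liver microsomes (protein 1 mg/mL). Metabolic stability reported as percent of parent compound remaining after incubation.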

[2] = Metabolic stability in rat liver microsomes assessed as parent compound remaining; assay type: ADME, Microsome; summary of the method: as §1
[3] = Half life in dog liver microsomes; assay type: ADME, Canis lupus familiaris, Microsome
Summary of the method: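 Liver microsome half-life (min) measured in human, mouse, rat, dog and cyno liver microsomes.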

[4] = Permeability across apical to basolateral membrane in human Caco-2 cells; assay type: ADME, cell-based; conditions: read-out: permeability
Summary of the method: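 Caco-2 monolayer permeability, apical-to-basolateral direction (Pc, nm/s). An efflux ratio is also reported.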

[5] = target: T1, Nuclear receptor ROR-alpha (Homo sapiens, UniProt P35398); experiment: Inverse agonist activity at Gal4-fused RORalpha (unknown origin)
T1 sequence (P35398 whole entry): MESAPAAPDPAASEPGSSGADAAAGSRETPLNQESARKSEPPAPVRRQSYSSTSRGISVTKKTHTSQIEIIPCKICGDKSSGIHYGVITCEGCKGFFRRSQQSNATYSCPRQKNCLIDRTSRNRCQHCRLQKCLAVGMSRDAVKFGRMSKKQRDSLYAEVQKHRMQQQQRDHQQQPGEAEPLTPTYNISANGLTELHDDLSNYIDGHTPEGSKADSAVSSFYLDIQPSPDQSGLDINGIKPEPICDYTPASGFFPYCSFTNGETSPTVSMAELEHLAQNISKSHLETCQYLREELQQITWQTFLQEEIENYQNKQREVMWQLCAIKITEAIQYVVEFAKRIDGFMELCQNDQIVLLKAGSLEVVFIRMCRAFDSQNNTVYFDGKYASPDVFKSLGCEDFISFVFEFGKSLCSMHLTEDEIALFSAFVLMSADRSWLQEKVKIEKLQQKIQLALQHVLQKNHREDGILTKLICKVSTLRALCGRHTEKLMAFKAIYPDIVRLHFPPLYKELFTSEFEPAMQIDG

[6] = target: T2, Nuclear receptor subfamily 1 group I member 2 (Homo sapiens, UniProt O75469); experiment: Inverse agonist activity at PXR (unknown origin)
T2 sequence (O75469 whole entry): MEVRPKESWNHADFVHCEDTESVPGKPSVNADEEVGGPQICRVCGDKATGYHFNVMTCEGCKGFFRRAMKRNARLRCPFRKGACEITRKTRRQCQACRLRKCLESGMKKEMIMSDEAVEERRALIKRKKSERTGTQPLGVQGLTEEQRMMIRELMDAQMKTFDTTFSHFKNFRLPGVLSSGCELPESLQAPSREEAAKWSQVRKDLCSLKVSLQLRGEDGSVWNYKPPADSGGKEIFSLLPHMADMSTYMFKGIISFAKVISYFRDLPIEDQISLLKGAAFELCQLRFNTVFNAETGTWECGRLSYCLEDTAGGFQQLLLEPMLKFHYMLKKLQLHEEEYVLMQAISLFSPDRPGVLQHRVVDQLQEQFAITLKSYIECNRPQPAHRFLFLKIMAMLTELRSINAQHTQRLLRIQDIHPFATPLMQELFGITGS

[7] = target: T3, Oxysterols receptor LXR-alpha (Homo sapiens, UniProt Q13133); experiment: Inverse agonist activity at LXRalpha (unknown origin)
T3 sequence (Q13133 whole entry): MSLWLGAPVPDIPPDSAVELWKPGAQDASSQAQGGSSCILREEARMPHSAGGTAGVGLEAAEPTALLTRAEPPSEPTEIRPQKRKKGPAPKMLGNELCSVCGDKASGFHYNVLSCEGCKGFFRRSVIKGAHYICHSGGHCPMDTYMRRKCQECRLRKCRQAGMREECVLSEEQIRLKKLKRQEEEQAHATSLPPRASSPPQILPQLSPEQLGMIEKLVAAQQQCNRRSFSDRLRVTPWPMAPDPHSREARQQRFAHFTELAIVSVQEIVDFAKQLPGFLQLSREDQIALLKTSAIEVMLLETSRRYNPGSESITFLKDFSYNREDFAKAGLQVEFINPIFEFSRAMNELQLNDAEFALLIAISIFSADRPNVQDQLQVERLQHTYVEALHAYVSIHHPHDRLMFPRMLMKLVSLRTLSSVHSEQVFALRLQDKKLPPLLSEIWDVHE

[8] = Protein binding in human assessed as unbound fraction; assay type: ADME
[9] = target: Cytochrome P450 2C9 (Homo sapiens, UniProt P11712); experiment: Inhibition of CYP2C9 (unknown origin); assay type: ADME
Sequence of Cytochrome P450 2C9 (P11712 whole entry): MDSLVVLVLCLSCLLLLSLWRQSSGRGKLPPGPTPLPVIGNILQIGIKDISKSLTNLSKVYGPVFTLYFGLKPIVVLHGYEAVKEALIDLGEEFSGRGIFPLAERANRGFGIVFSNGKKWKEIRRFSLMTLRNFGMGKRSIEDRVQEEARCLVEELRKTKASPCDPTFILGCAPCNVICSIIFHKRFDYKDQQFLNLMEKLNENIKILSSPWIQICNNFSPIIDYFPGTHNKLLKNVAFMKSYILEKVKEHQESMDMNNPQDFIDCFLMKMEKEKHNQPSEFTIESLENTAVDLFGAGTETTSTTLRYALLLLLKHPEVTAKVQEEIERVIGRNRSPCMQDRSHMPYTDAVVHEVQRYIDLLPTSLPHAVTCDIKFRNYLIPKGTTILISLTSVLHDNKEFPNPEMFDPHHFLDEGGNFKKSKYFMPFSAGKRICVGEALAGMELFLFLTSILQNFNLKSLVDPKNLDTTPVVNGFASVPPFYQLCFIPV

[10] = target: Cytochrome P450 3A4 (Homo sapiens, UniProt P08684); experiment: Inhibition of CYP3A4 (unknown origin); assay type: ADME
Sequence of Cytochrome P450 3A4 (P08684 whole entry): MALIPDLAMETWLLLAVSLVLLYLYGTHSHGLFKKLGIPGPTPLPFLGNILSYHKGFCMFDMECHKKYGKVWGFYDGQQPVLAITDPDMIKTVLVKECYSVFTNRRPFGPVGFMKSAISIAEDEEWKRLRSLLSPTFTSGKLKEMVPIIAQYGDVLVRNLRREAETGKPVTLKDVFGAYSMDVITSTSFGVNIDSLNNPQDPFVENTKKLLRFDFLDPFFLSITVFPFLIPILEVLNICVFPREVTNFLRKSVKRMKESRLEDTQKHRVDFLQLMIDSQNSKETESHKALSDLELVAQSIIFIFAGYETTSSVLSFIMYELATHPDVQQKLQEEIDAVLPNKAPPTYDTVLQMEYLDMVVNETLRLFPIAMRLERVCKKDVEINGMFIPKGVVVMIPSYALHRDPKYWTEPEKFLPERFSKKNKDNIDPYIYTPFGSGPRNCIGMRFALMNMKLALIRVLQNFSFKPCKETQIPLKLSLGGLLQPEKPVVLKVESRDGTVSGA

[11] = target: T4, Cytochrome P450 2C8 (Homo sapiens, UniProt P10632); experiment: Inhibition of CYP2C8 (unknown origin); assay type: ADME
T4 sequence (P10632 whole entry): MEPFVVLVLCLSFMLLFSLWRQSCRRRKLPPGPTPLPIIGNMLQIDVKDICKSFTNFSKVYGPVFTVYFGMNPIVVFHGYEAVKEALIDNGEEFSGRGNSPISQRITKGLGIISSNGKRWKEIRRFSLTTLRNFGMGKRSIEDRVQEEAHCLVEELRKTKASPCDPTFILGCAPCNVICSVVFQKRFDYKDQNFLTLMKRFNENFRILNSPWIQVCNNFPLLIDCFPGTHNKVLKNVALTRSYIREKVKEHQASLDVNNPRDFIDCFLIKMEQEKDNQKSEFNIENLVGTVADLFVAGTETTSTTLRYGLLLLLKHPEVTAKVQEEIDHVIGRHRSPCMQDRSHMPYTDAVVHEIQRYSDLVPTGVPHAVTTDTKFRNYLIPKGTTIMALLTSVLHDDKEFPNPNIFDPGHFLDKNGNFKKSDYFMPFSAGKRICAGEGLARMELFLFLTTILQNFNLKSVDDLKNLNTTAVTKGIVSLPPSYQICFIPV

[12] = Oral bioavailability in mouse at 4 mg/kg; assay type: ADME, organism-based; conditions: in vivo
Summary of the method: (§2)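 Single-dose PK, IV and PO. Doses: mouse and rat 2 mg/kg IV / 4 mg/kg PO; dog and cyno 1 mg/kg IV, with 1 or 2 mg/kg PO.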

[13] = Clearance in rat at 2 mg/kg, iv; assay type: ADME, organism-based; conditions: in vivo; summary of the method: as §2
[14] = Cmax in dog at 2 mg/kg, po; assay type: ADME, organism-based, Canis lupus familiaris; set-up: route oral, dose 2 mg/kg; conditions: in vivo; summary of the method: as §2
[15] = Cmax in cynomolgus monkey at 2 mg/kg, po; assay type: ADME, organism-based, Macaca fascicularis; set-up: route oral, dose 2 mg/kg; conditions: in vivo; summary of the method: as §2
[16] = test system: Mus musculus; experiment: Protection against imiquimod-induced C57BL/6 mouse model of psoriasis assessed as change in skin thickness at 5 mg/kg, po BID for 7 days and measured every day for 8 days relative to control; assay type: functional; conditions: time 7 day
[17] = test system: Mus musculus; experiment: Protection against imiquimod-induced C57BL/6 mouse model of psoriasis assessed as reduction in IL-17A mRNA levels at 5 mg/kg, po BID for 7 days by RT-PCR analysis relative to control; assay type: functional; set-up: scale not given: the % may be the effect or the level left; conditions: time 7 day
[18] = test system: Mus musculus; experiment: Protection against imiquimod-induced C57BL/6 mouse model of psoriasis assessed as reduction in IL-17A mRNA levels at 20 mg/kg, po BID for 7 days by RT-PCR analysis relative to control; assay type: functional; set-up: scale not given: the % may be the effect or the level left; conditions: time 7 day
[19] = test system: Mus musculus; experiment: Protection against imiquimod-induced C57BL/6 mouse model of psoriasis assessed as reduction in IL-17F mRNA levels at 5 mg/kg, po BID for 7 days by RT-PCR analysis relative to control; assay type: functional; set-up: scale not given: the % may be the effect or the level left; conditions: time 7 day

CC(C)(O)C(=O)N[C@@H]1CC[C@@]2(S(=O)(=O)c3ccc(F)cc3)c3ccc(C(F)(C(F)(F)F)C(F)(F)F)cc3CC[C@@H]12
Stabilty [1]: 100% | Stabilty [2]: 100% | half-life [3]: 2 h | Papp A→B [4]: 10.6 ×10⁻⁶ cm/s | pEC50 [5]: < 5.00 | pEC50 [6]: < 5.30 | pEC50 [7]: < 5.30 | fraction unbound [8]: 0.005 | pIC50 [9]: 4.92 | pIC50 [10]: 4.96 | pIC50 [11]: 4.92 | bioavailability [12]: 100% | clearance [13]: 4.2 mL/min/kg | Cmax [14]: 1300 nM | Cmax [15]: 1100 nM | Activity [16]: 67.2% | Activity [17]: 75.9% | Activity [18]: 91.5% | Activity [19]: 79.2%
